Activity calls are given as the source filed them.
How the values were obtained:
Type in all cases: functional, organism-based
[1] = tested on: Vesicular stomatitis virus; assay: Antiviral activity against VSV infected in HEL cells assessed as reduction of virus-induced cytopathic effect at 10 to 100 ug/ml
Feline coronavirus = assay: Antiviral activity against Feline coronavirus infected in cat CRFK cells assessed as effect on cell viability at 10 to 100 ug/ml by MTS assay
Summary of the method: (§1)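 CRFK feline kidney cells, confluent in 96-well plates, infected with 100 CCID50; after 1–2 h adsorption, inoculum removed and cultures kept with varying compound concentrations until CPE complete in untreated virus controls. Cell viability read by colorimetric formazan-based MTS assay; EC50 = concentration reducing virus-induced cytopathicity by 50%. Top subtoxic concentrations 10–100 μg/mL.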

Human respirovirus 3 = assay: Antiviral activity against Parainfluenza virus 3 infected in african green monkey Vero cells assessed as reduction of virus-induced cytopathic effect at 10 to 100 ug/ml
Summary of the method: (§2)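 Confluent cell monolayers in 96-well plates inoculated with 100 CCID50 of virus; 1–2 h adsorption, residual virus removed, then incubated with varying compound concentrations. CPE scored visually once complete in untreated infected controls; EC50 = concentration reducing virus-induced cytopathicity by 50%. Highest subtoxic concentrations tested 10–100 μg/mL.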

Human alphaherpesvirus 3 [2] = assay: Antiviral activity against Varicella Zoster virus Oka infected in HEL cells assessed as reduction in viral plaque formation at 10 to 100 ug/ml
Human alphaherpesvirus 2 = assay: Antiviral activity against HSV2 G infected in HEL cells assessed as reduction of virus-induced cytopathic effect at 10 to 100 ug/ml; conditions: strain G
Sindbis virus = assay: Antiviral activity against Sindbis virus infected in african green monkey Vero cells assessed as reduction of virus-induced cytopathic effect at 10 to 100 ug/ml; summary of the method: as §2
Human alphaherpesvirus 3 [3] = assay: Antiviral activity against thymidine kinase-deficient Varicella Zoster virus 07/1 infected in HEL cells assessed as reduction in viral plaque formation at 10 to 100 ug/ml
[4] = tested on: Mammalian orthoreovirus 1; assay: Antiviral activity against Reovirus 1 infected in african green monkey Vero cells assessed as reduction of virus-induced cytopathic effect at 10 to 100 ug/ml; summary of the method: as §2
Human alphaherpesvirus 1 [5] = assay: Antiviral activity against HSV1 KOS infected in HEL cells assessed as reduction of virus-induced cytopathic effect at 10 to 100 ug/ml
Punta Toro virus = assay: Antiviral activity against Punta Toro virus infected in african green monkey Vero cells assessed as reduction of virus-induced cytopathic effect at 10 to 100 ug/ml; summary of the method: as §2
[6] = tested on: Respiratory syncytial virus; assay: Antiviral activity against RSV Long infected in human HeLa cells assessed as reduction of virus-induced cytopathic effect at 10 to 100 ug/ml; summary of the method: as §2
Human betaherpesvirus 5 [7] = assay: Antiviral activity against HCMV Davis infected in HEL cells assessed as reduction of virus plaque formation at 10 to 100 ug/ml
Summary of the method: (§3)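 HEL fibroblasts in 96-well plates infected with 100 PFU HCMV; 1–2 h adsorption, residual virus removed, incubation with varying compound concentrations. EC50 taken as concentration reducing viral plaque formation by 50%. Highest subtoxic concentrations 10–100 μg/mL.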

Coxsackievirus B4 [8] = assay: Antiviral activity against Coxsackievirus B4 infected in african green monkey Vero cells assessed as reduction of virus-induced cytopathic effect at 10 to 100 ug/ml; summary of the method: as §2
Human alphaherpesvirus 1 [9] = assay: Antiviral activity against acyclovir-resistant thymidine kinase-deficient HSV1 KOS infected in HEL cells assessed as reduction of virus-induced cytopathic effect at 10 to 100 ug/ml
Coxsackievirus B4 [10] = assay: Antiviral activity against Coxsackievirus B4 infected in human HeLa cells assessed as reduction of virus-induced cytopathic effect at 10 to 100 ug/ml; summary of the method: as §2
Felid alphaherpesvirus 1 = assay: Antiviral activity against Feline herpesvirus infected in cat CRFK cells assessed as effect on cell viability at 10 to 100 ug/ml by MTS assay; summary of the method: as §1
Vaccinia virus = assay: Antiviral activity against Vaccinia virus Lederle infected in HEL cells assessed as reduction of virus-induced cytopathic effect at 10 to 100 ug/ml; conditions: Orthopoxvirus vaccinia
[11] = tested on: Vesicular stomatitis virus; assay: Antiviral activity against VSV infected in human HeLa cells assessed as reduction of virus-induced cytopathic effect at 10 to 100 ug/ml
Summary of the method: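 Confluent HeLa cell cultures were inoculated with 100 CCID50 of VSV and allowed to adsorb for 1–2 h. Unbound virus was removed and cultures were incubated with varying compound concentrations. CPE was scored visually when complete in untreated infected controls. EC50 is the concentration reducing CPE by 50%.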

Human betaherpesvirus 5 [12] = assay: Antiviral activity against HCMV AD169 infected in HEL cells assessed as reduction of virus plaque formation at 10 to 100 ug/ml; summary of the method: as §3

Measured: Activity

Cc1ccc(S(=O)(=O)N(CCOCP(=O)(O)O)Cn2ccc(N)nc2=O)cc1
inactive: [1] | Feline coronavirus | Human respirovirus 3 | Human alphaherpesvirus 3 [2] | Human alphaherpesvirus 2 | Sindbis virus | Human alphaherpesvirus 3 [3] | [4] | Human alphaherpesvirus 1 [5] | Punta Toro virus | [6] | Human betaherpesvirus 5 [7] | Coxsackievirus B4 [8] | Human alphaherpesvirus 1 [9] | Coxsackievirus B4 [10] | Felid alphaherpesvirus 1 | Vaccinia virus | [11] | Human betaherpesvirus 5 [12]

Cc1ccc(S(=O)(=O)N(CCOCP(=O)(O)O)Cn2cc(C)c(=O)[nH]c2=O)cc1
inactive: [1] | Feline coronavirus | Human respirovirus 3 | Human alphaherpesvirus 3 [2] | Human alphaherpesvirus 2 | Sindbis virus | Human alphaherpesvirus 3 [3] | [4] | Human alphaherpesvirus 1 [5] | Punta Toro virus | [6] | Human betaherpesvirus 5 [7] | Coxsackievirus B4 [8] | Human alphaherpesvirus 1 [9] | Coxsackievirus B4 [10] | Felid alphaherpesvirus 1 | Vaccinia virus | [11] | Human betaherpesvirus 5 [12]

Cc1ccc(S(=O)(=O)N(CCOCP(=O)(O)O)Cn2cc(F)c(=O)[nH]c2=O)cc1
inactive: [1] | Feline coronavirus | Human respirovirus 3 | Human alphaherpesvirus 3 [2] | Human alphaherpesvirus 2 | Sindbis virus | Human alphaherpesvirus 3 [3] | [4] | Human alphaherpesvirus 1 [5] | Punta Toro virus | [6] | Human betaherpesvirus 5 [7] | Coxsackievirus B4 [8] | Human alphaherpesvirus 1 [9] | Coxsackievirus B4 [10] | Felid alphaherpesvirus 1 | Vaccinia virus | [11] | Human betaherpesvirus 5 [12]

Cc1ccc(S(=O)(=O)N(CCOCP(=O)(O)O)Cn2ccc(=O)[nH]c2=O)cc1
inactive: [1] | Feline coronavirus | Human respirovirus 3 | Human alphaherpesvirus 3 [2] | Human alphaherpesvirus 2 | Sindbis virus | Human alphaherpesvirus 3 [3] | [4] | Human alphaherpesvirus 1 [5] | Punta Toro virus | [6] | Human betaherpesvirus 5 [7] | Coxsackievirus B4 [8] | Human alphaherpesvirus 1 [9] | Coxsackievirus B4 [10] | Felid alphaherpesvirus 1 | Vaccinia virus | [11] | Human betaherpesvirus 5 [12]
